Test results as given in article PMC4160413 (Cancer cell, 2014).
Read-outs that look alike come from different tables or passages of the source.

Assays:
MYCN [1] = assay: Immunoblot of MYCN protein in SK-N-BE; type: cell-based; conditions: SK-N-BE(2) cells, 1 μM, 24 hr
Aurora A = biological target: T1, Aurora A (Homo sapiens, UniProt O14965, T287D); assay: In vitro kinase assay with purified Aurora A protein; type: biochemical; conditions: structure-activity comparison
T1 sequence (O14965 123-390 T287D): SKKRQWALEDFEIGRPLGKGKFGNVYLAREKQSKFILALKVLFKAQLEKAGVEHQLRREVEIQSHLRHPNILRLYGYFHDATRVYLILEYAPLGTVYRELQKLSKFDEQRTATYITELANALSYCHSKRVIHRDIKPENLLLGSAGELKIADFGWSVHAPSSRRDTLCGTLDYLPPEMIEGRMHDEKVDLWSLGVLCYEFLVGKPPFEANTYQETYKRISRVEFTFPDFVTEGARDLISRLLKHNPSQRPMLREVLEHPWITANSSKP

SK-N-BE(2) cells = assay: Cell cycle by flow cytometry; type: cell-based
Procedure, shortened: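 SK-N-BE(2) cells in RPMI with 10% FBS, exposed to test compound for the stated time. EdU pulse before harvest: 2 hours per methods, 1 hr in the 6 hr, 1 μM experiment. Detection used the Click-iT EdU flow kit plus propidium iodide staining, read on a FACSCalibur. Gating was done in Cytobank.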

[2] = system: GFP- and MYCN-transduced SH-EP neuroblastoma cells; assay: Viability of SHEP cells transduced with MYCN or GFP, 72 hr; type: cell-based; conditions: MYCN- vs GFP-transduced SH-EP
[3] = system: Kelly MYCN-amplified neuroblastoma cells; assay: CyQUANT viability assay, 72 hr, Kelly; type: cell-based; conditions: read-out: cellular EC50 at 72 hr
[4] = system: panel 169 distinct tumor-derived cell lines; assay: Screen of 169 tumor-derived cell lines; type: cell-based; conditions: for susceptibility of MYCN-amplified versus non-amplified cell lines: 93 lines with MYCN copy number
[5] = system: SK-N-BE(2) MYCN-amplified neuroblastoma cells; assay: CyQUANT viability assay, 72 hr, SK-N-BE; type: cell-based; conditions: read-out: cellular EC50 at 72 hr
MYCN-Aurora A complex = biological target: T2, MYCN-Aurora A complex (Homo sapiens, UniProt O14965); assay: MYCN immunoprecipitation; type: cell-based; conditions: for dissociation of the MYCN-Aurora A complex: IMR32 cells, 2 hr drug, MG-132 4 hr
T2 sequence (O14965 1-403): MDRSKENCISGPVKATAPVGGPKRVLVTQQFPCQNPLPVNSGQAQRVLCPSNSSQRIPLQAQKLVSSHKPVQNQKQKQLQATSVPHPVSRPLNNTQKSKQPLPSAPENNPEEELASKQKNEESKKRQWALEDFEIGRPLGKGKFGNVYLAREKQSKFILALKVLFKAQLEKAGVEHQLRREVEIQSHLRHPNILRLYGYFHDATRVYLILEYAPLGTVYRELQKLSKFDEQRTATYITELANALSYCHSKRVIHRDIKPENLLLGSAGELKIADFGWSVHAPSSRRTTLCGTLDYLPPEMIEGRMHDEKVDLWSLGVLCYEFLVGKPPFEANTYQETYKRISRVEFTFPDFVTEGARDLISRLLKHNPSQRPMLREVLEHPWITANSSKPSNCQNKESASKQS

[6] = Pharmacokinetic study in mice; type: in vivo
Procedure, shortened: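 Test compound formulated at 20 mg/ml in 7.5% DMSO / 92.5% PEG300 and given to mice. Compound levels determined by LC-MS/MS.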

MYCN [7] = assay: Immunoblot of MYCN in SHEP cells expressing MYCN WT or T58A/S62A; type: cell-based; conditions: 24 hr; for wild-type MYCN protein level: SHEP MYCN WT
[8] = system: MYCN-amplified SMS-KCN xenografts; assay: MYCN-amplified SMS-KCN neuroblastoma xenograft; type: in vivo, mice; conditions: 60 mg/kg for 2 days
Procedure, shortened: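 NOD scid gamma mice received 10⁶ SMS-KCN cells in growth media with 50% Geltrex, implanted into the renal capsule. Tumors were palpable at 21 days post implantation. Mice were then dosed at 60 mg/kg for two days, and tumors were harvested and flash frozen. MYCN protein was measured by immunoblot and compared by two-tailed Student's t-test (mean ± SEM).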

[9] = system: MYCN-expressing SHH-subtype medulloblastoma allograft; assay: SHH-subtype medulloblastoma subcutaneous allograft; type: in vivo, mice; conditions: 25 mg/kg twice per week
Procedure, shortened: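 Homozygous nu/nu mice carried flank subcutaneous allografts of SHH-subtype MYCN-expressing medulloblastoma (10⁶ cells per mouse). Dosing began at 25 mm³ tumor volume (~14 days): vehicle (5% DMSO in PEG300; n=6) or 25 mg/kg (formulated at 7.5 mg/ml; n=4), intraperitoneally twice weekly for up to three weeks. Endpoint was 2.0 cm maximum tumor length. Tumor burden compared by two-tailed t-test, survival by log-rank test.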

[10] = same dose (20 mg/kg); ref Carol et al., 2011; cited from earlier work
MYCN and p-Histone H3 = assay: Immunoblot screen of MYCN and p-H3 in Kelly cells; type: cell-based; conditions: 1 μM, 24 hr
Procedure, shortened: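 Kelly cells in RPMI with 10% FBS, given one of 32 compounds at 1 μM for 24 hr. Lysis in Cell Signaling buffer with 1% SDS, then sonication and boiling in LDS sample buffer. Immunoblots probed for MYCN, Histone H3, P-Histone H3 (S10), Aurora A and GAPDH. Bands quantified by densitometry and expressed as percent of untreated control.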

[11] = CD532 1 μM 4 hr, MLN8237 0.1 μM 4 hr, JQ1 2 μM 24 hr

Row | Structure (SMILES) | efficacy against MYCN (MYCN loss) relative to CD532 (MYCN [1]) | cell-free potency against Aurora A relative to CD532 (Aurora A) | cell cycle effect (SK-N-BE(2) cells; 1 μM, 4 or 6 hr) | cell cycle effect (SK-N-BE(2) cells; [11]) | susceptibility of MYCN-amplified versus non-amplified cell lines [4] | dissociation of the MYCN-Aurora A complex (MYCN-Aurora A complex) | wild-type MYCN protein level (MYCN [7]) | Histone H3 phosphorylation (MYCN and p-Histone H3) | MYCN protein level (MYCN and p-Histone H3) | other results
1 | Cc1cc(Nc2cc(C3CCCC3)[nH]n2)nc(Nc2ccc(NC(=O)Nc3cccc(C(F)(F)F)c3)cc2)n1 [CD15] | maintained | maintained |  |  |  |  |  |  |  | 
2 | O=C(Nc1ccccc1)Nc1ccc(Nc2nccc(Nc3cc(C4CCCC4)[nH]n3)n2)cc1 [CD25] | less effective than CD532 | retained potency |  |  |  |  |  |  |  | 
3 | O=C(Nc1ccc(Nc2nccc(Nc3cc(C4CCCC4)[nH]n3)n2)cc1)Nc1cccc(C(F)(F)F)c1 [CD532] |  |  | potent loss of S-phase entry | rapid and potent loss of S-phase | significantly more susceptible | dose-dependent and complete dissociation | dose-dependently decreased |  |  | effect of MYCN transduction on sensitivity [2]: conferred sensitivity; EC50 [3]: 147 nM; EC50s in cell line panel ([4]; most cell lines): nanomolar range; EC50 [5]: 223 nM; MYCN-MAX binding (MYCN-Aurora A complex; specificity control): did not affect; serum half-life [6]: ~ 1.5 hr; AUC0-24 ([6]; 20 mg/kg): 27 µM·h; MYCN T58A/S62A protein degradation (MYCN [7]; SHEP MYCN T58A/S62A): less effective; MYCN protein level in xenograft tumors [8]: decreased levels of MYCN protein; tolerability of dosing regimen [9]: without obvious short or long-term toxicity or weight loss; MYCN levels in tumors ([9]; intraperitoneal): substantially reduced MYCN levels; survival ([9]; intraperitoneal): extended survival; tumor burden ([9]; intraperitoneal): reduced tumor burden
4 | Cc1sc2c(c1C)C(c1ccc(Cl)cc1)=N[C@@H](CC(=O)OC(C)(C)C)c1nnc(C)n1-2 [JQ1, reference compound] |  |  |  | downregulation of MYCN, blockade of S-phase entry, and accumulation of cells in G0/G1 | significantly more susceptible |  |  |  |  | 
5 | COc1cc(Nc2ncc3c(n2)-c2ccc(Cl)cc2C(c2c(F)cccc2OC)=NC3)ccc1C(=O)O [MLN8237] |  |  | G2/M arrest | accumulation of cells in G2 and M phase |  | only modestly disrupted |  | blocked Histone H3 phosphorylation | very modest effects | AUC0-24 [10]: 78.4 µM·h
6 | Cc1cc(Nc2cc(N3CCN(C)CC3)nc(Sc3ccc(NC(=O)C4CC4)cc3)n2)[nH]n1 [VX-680] |  |  | G2/M arrest |  |  |  | little effect | blocked Histone H3 phosphorylation | very modest effects | 
